Reference: ChEMBL document CHEMBL4480436, “Lead optimization of selective tubulin inhibitors as anti-trypanosomal agents” (Bioorg Med Chem, 2019)
pIC50: −log10 of the molar value.

Experiments:
HEK293 = test: Cytotoxicity against HEK293 cells after 48 hrs by MTT assay; format: cell-based; conditions: Homo sapiens, HEK293, 48 h
Procedure, shortened: (§1)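 Cells kept in RPMI1640 with 10% heat-inactivated FBS, 2 mM L-glutamine, 1 mM pyruvate, pen-strep, 37 °C, 5% CO2. 3000 cells/well seeded 24 h, then exposed to graded concentrations (DMSO ≤0.1% final) for 48 h. Then 0.5 mg/mL MTT 3 h at 37 °C, DMSO solubilization, absorbance 570 nm. Quadruplicate data fitted to dose–response curves for IC50.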

[1] = Selectivity index, ratio of IC50 for mouse RAW264.7 cells to IC50 for Trypanosoma brucei brucei Lister 427; format: toxicity; conditions: read-out: Ratio IC50
Procedure, shortened: (§2)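 Ratio of mammalian MTT IC50 (48 h) to T. brucei MTS IC50 (48 h), both from quadruplicate dose–response fits.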

[2] = Selectivity index, ratio of IC50 for HEK293 cells to IC50 for Trypanosoma brucei brucei Lister 427; format: toxicity; conditions: human, read-out: Ratio IC50; procedure, shortened: as §2
[3] = system: Trypanosoma brucei brucei; test: Antiparasitic activity against Trypanosoma brucei brucei Lister 427 assessed as reduction in parasite viability after 48 hrs by MTS assay; format: functional, organism-based; conditions: Lister 427, 48 h
Procedure, shortened: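 Bloodstream-form Lister 427 grown in HMI-9 with 10% FBS, 37 °C, 7.5% CO2. 5000 cells/well exposed to graded concentrations with 0.1% DMSO for 48 h at 37 °C. MTS/PMS reagent then added, 3 h at 37 °C, formazan read at 490 nm. Quadruplicate data normalized and fitted to dose–response curves for IC50 (Mean ± S.D.).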

RAW264.7 = test: Cytotoxicity against mouse RAW264.7 cells after 48 hrs by MTT assay; format: cell-based; conditions: RAW264.7, 48 h; procedure, shortened: as §1

Compound | pIC50 (HEK293) | selectivity ratio [1] | selectivity ratio [2] | pIC50 [3] | pIC50 (RAW264.7)
CCS(=O)(=O)Nc1ccc(NC(=O)c2cc(C(F)(F)F)cc(C(F)(F)F)c2)cc1C | 3.90 | 10 | 10 | 4.90 | 3.91
CS(=O)(=O)Nc1ccc(NC(=O)c2cccc(C(F)(F)F)c2)cc1F | < 3.60 | < 1 |  | < 4.20 | 4.49
COc1cc(NC(=O)c2ccc(C#N)cc2)ccc1NS(=O)(=O)C(F)(F)F | < 3.60 | > 26 | > 26 | 5.02 | < 3.60
O=C(Nc1ccc(NS(=O)(=O)C(F)(F)F)c(Cl)c1)c1ccc(Cl)c([N+](=O)[O-])c1 | 3.64 | 1 | 5 | 4.32 | 4.50
Cc1cc(NC(=O)c2cc(C(F)(F)F)cc(C(F)(F)F)c2)ccc1NS(=O)(=O)C(F)(F)F | 3.74 | 2 | 9 | 4.69 | 4.39
Cc1cc(NC(=O)c2cccc(C(F)(F)F)c2)ccc1NS(C)(=O)=O | 3.71 | 7 | 12 | 4.78 | 3.96
CCS(=O)(=O)Nc1ccc(NC(=O)c2cc(C(F)(F)F)cc(C(F)(F)F)c2)cc1F | < 3.60 | > 28 | > 28 | 5.06 | < 3.60
COc1cc(NC(=O)c2cccc(C(F)(F)F)c2)ccc1NS(=O)(=O)C(F)(F)F | < 3.60 | 2 | > 6 | 4.37 | 4.12
CCS(=O)(=O)Nc1ccc(NC(=O)c2cccc(C(F)(F)F)c2)cc1OC | < 3.60 | 2 | > 7 | 4.45 | 4.07
O=C(Nc1ccc(NS(=O)(=O)C(F)(F)F)c(Cl)c1)c1cc(C(F)(F)F)cc(C(F)(F)F)c1 | < 3.60 | 3 | > 5 | 4.32 | 3.87
CS(=O)(=O)Nc1ccc(NC(=O)c2cc(C(F)(F)F)cc(C(F)(F)F)c2)cc1Cl | 3.73 | 7 | 18 | 5.00 | 4.16
COc1cc(NC(=O)c2cccc(C(F)(F)F)c2)ccc1NS(C)(=O)=O | < 3.60 | < 2 |  | < 4.20 | 4.07
CCS(=O)(=O)Nc1ccc(NC(=O)c2ccc(Cl)c([N+](=O)[O-])c2)cc1C | 3.84 | 7 | 7 | 4.71 | 3.85
O=C(Nc1ccc(NS(=O)(=O)C(F)(F)F)c(F)c1)c1ccc(Cl)cc1 | 4.10 | < 1 | < 2 | < 4.20 | 5.08
Cc1cc(NC(=O)c2cccc(C(F)(F)F)c2)ccc1NS(=O)(=O)C(F)(F)F | 3.88 | < 1 | 6 | 4.66 | 5.06
N#Cc1ccc(C(=O)Nc2ccc(NS(=O)(=O)C(F)(F)F)c(Cl)c2)cc1 | < 3.60 | > 23 | > 23 | 4.96 | < 3.60
Cc1cc(NC(=O)c2ccc(C#N)cc2)ccc1NS(C)(=O)=O | 4.36 | < 3 | < 1 | < 4.20 | 3.77
CCS(=O)(=O)Nc1ccc(NC(=O)c2cc(C(F)(F)F)cc(C(F)(F)F)c2)cc1OC | < 3.60 | > 22 | > 22 | 4.94 | < 3.60
CS(=O)(=O)Nc1ccc(NC(=O)c2ccc(Cl)cc2)cc1F | 3.67 | < 1 | < 4 | < 4.20 | 4.65

Compound | pIC50 (HEK293) | selectivity ratio [1] | selectivity ratio [2] | pIC50 [3] | pIC50 (RAW264.7)
COc1cc(NC(=O)c2ccc(Cl)c([N+](=O)[O-])c2)ccc1NS(C)(=O)=O | 3.78 |  | < 3 | < 4.20 | < 3.60
Cc1cc(NC(=O)c2ccc(Cl)c([N+](=O)[O-])c2)ccc1NS(=O)(=O)C(F)(F)F | < 3.60 | < 2 |  | < 4.20 | 4.05
Cc1cc(NC(=O)c2ccc(Cl)cc2)ccc1NS(C)(=O)=O | 4.30 | < 2 | < 1 | < 4.20 | 4.16
CS(=O)(=O)Nc1ccc(NC(=O)c2ccc(Cl)c([N+](=O)[O-])c2)cc1Cl | 3.69 | < 1 | < 4 | < 4.20 | 4.36
CS(=O)(=O)Nc1ccc(NC(=O)c2cccc(C(F)(F)F)c2)cc1Cl | < 3.60 |  |  | < 4.20 | < 3.60
Cc1cc(NC(=O)c2ccc(Cl)cc2)ccc1NS(=O)(=O)C(F)(F)F | 3.70 | 1 | 5 | 4.43 | 
COc1cc(NC(=O)c2cc(C(F)(F)F)cc(C(F)(F)F)c2)ccc1NS(C)(=O)=O | 4.38 |  | < 1 | < 4.20 | < 3.60
CCS(=O)(=O)Nc1ccc(NC(=O)c2cccc(C(F)(F)F)c2)cc1Cl | 3.80 | 8 | 20 | 5.11 | 4.20
O=C(Nc1ccc(NS(=O)(=O)C(F)(F)F)c(F)c1)c1cc(C(F)(F)F)cc(C(F)(F)F)c1 | 3.79 | 12 | 17 | 5.03 | 3.95
CCS(=O)(=O)Nc1ccc(NC(=O)c2ccc(C#N)cc2)cc1OC | < 3.60 | < 2 |  | < 4.20 | 4.18
CCS(=O)(=O)Nc1ccc(NC(=O)c2ccc(Cl)cc2)cc1OC | < 3.60 | < 1 |  | < 4.20 | 4.22
CCS(=O)(=O)Nc1ccc(NC(=O)c2ccc(Cl)cc2)cc1F | 4.27 | < 3 | < 1 | < 4.20 | 3.82
CCS(=O)(=O)Nc1ccc(NC(=O)c2ccc(C#N)cc2)cc1C | < 3.60 | < 2 |  | < 4.20 | 3.96
CS(=O)(=O)Nc1ccc(NC(=O)c2ccc(C#N)cc2)cc1F | < 3.60 |  |  | < 4.20 | < 3.60
COc1cc(NC(=O)c2ccc(C#N)cc2)ccc1NS(C)(=O)=O | < 3.60 |  |  | < 4.20 | < 3.60
Cc1cc(NC(=O)c2ccc(C#N)cc2)ccc1NS(=O)(=O)C(F)(F)F | < 3.60 | < 3 |  | < 4.20 | 3.87
CS(=O)(=O)Nc1ccc(NC(=O)c2ccc(C#N)cc2)cc1Cl | < 3.60 |  |  | < 4.20 | < 3.60
COc1cc(NC(=O)c2cc(C(F)(F)F)cc(C(F)(F)F)c2)ccc1NS(=O)(=O)C(F)(F)F | < 3.60 |  |  | < 4.20 | < 3.60
COc1cc(NC(=O)c2ccc(Cl)cc2)ccc1NS(C)(=O)=O | < 3.60 | < 2 |  | < 4.20 | 4.15
